Test system: MS2 coat protein
Experiment: apparent Kd, MS2 coat protein; higher = weaker binding; RNA-MaP array; FMN 200 µM where present
Method in brief: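 SNAP-549-labelled MS2 coat protein, doubled from 0.7 or 1.5 nM to 3 µM, was titrated over designs transcribed by stalled E. coli RNA polymerase on Illumina sequencing-chip clusters. Titrations were run without and then with constant ligand in 100 mM Tris-HCl pH 7.5, 80 mM KCl, 4 mM MgCl2, BSA, DTT, yeast tRNA and Tween-20. The apparent Kd is the median of filtered per-cluster fits to green signal normalised to red-channel RNA signal and control-cluster median Fmax.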

[1] = designed as: OFF switch for flavin mononucleotide, no ligand
[2] = ligand present: flavin mononucleotide, designed as: OFF switch for flavin mononucleotide
[3] = designed as: ON switch for flavin mononucleotide, no ligand
[4] = ligand present: flavin mononucleotide, designed as: ON switch for flavin mononucleotide

Sequence	apparent Kd [1]	apparent Kd [2]	apparent Kd [3]	apparent Kd [4]
UUAUAUAGUGUGAGGAUAUGCUGGUCCUUGGAUCAGCAGAAGGCACAUGAGGAUCACCCAUGUAGUUAAAUUUA	34.4 nM	134 nM		
CCCACGAGCGUAGGAUAUACAUGAGGAUCACCCAUGUAGGCACAAUGUCCCAGCUAGUGACCAGUGUAGAAGGACGUGUCUGGG	50.8 nM	107 nM		
GGAUAGUGAGGAUAUCGAUGUUAGGAGGAGGAGGUAGGAGGCGAGAAGGCACAUGAGGAUCACCCAUGUAUGGU	31.8 nM	29.4 nM		
ACCAUUUACUAAUCUUCUAUACAUGAGGAUCACCCAUGUUUUGAGGAUAUCAGCGUGAAACACGCUGAGAAGGCAAAACAUUCG	72 nM	393 nM		
GAGAAGUCAGGAUAUGCUGCUCGUCACUUGCGUGAUGAGUAGCAGAAGGGACAUGAGGAUCACCCAUGUGGAAA	107 nM	202 nM		
AACAACCUAGGAUAUACAUGAGGAUCACCCAUGUUACUACUGGGUAAUCCCAAUUCGAGUAGAAGGAGGAUCAA	47.7 nM	87 nM		
GUGCCUUGGGAGAAGGCCCAAUGUAAAGCAUAGGGAGGAUAUUCAUAUAAUAAAUAAACAUGAGGAUCACCCAUGUGGCACAAA			831 nM	48.5 nM
AAAGCAACAUGAGGAUCACCCAUGUAGGAUAUCGCUAUUGUAAUCAUGAAACAUGAUUACAAUAGCGAGAAGGACAUAUGCUAA	9.26 nM	10.8 nM		
UUGGACGUUGUAGGAUAUGUAGGAUAUUCCUACAUGAGGAUCACCCAUGUUGACAUGGAAGAAGGACAGAAGGACGAUGUCCAU			277 nM	5.32 nM
GCACGAUAUCAGGAUAUGACUAGCUGCGGCUAGUCAGAAGGGAUGACAUGAGGAUCACCCAUGUGAUCACGUGC	57.6 nM	78.7 nM		
AUAUUGUGAGGAUAUCCAAUAUAUGACAUGAGGAUCACCCAUGUUUCCACUCGUACCUCCGGAGAAGGCACUUAUA	24.3 nM	22.8 nM		
UUUGUAUAGGUAGGAUAUACUUUCAAUUUUUUUUUCCUUACAUGAGGAUCACCCAUGUUUACAUUGUAGAAGGACCUCAUUGUU	250 nM	326 nM		
AUCAGCUCGUCAGGAUAUUCGUCACUGCGUCAGCAGUGUGGUAAGAUCACAUGAGGAUCACCCAUGUAGAAGGGACGAGCUGAU	8.23 nM	19.2 nM		
AGGACAAGGCAGAAGGGACAUGAGGAUCACCCAUGUACCGUGGUUCAGCAGUCAGGAUAUGCCAUAUGUAAACAUAUCGUAAGA	12.1 nM	108 nM		
AGCUAUUAAUCAGGAUAUAGGGACAUGAGGAUCACCCAUGUGUACAUGAUAAAAUGUGAUCACGUCUAGAAGGGAUUACUAACA			77 nM	79.8 nM
AAGAAGUCAGGAUAUCCAUGGCGGCACUUGCGUGGUGGCGUGGAGAAGGGACAUGAGGAUCACCCAUGUAAAGG	149 nM	173 nM		
CUUCUGUGAGGAUAUGUGAACCCGUGCCGAAAGGAUGGGAAACAGAAGGCACAUGAGGAUCACCCAUGUAAAAU	35.3 nM	179 nM		
GUGUUGUCAGGAUAUCUUACAUAACAAUCGUUGUUACCAUUGGAGAAGGGACAUGAGGAUCACCCAUGUUAUCC	24.1 nM	26.3 nM		
GCACUGGAUGUAGGAUAUCAGGACGAUAAGUCCUGAGAAGGACAUGAGGAUCACCCAUGUACACAAAACCAGUGCUAUAAUAUA	13.7 nM	18.8 nM		
CAUGUCCUCACAGGAUAUGCACCACUUUGUGGUGCAGAAGGGUGGUAACAUGAGGAUCACCCAUGUGGACAUGAUAUAUUUAAU			523 nM	294 nM
GUAGAGAUUACAUGAGGAUCACCCAUGUCAGAACGGGUAAUCAGAAGGUAUUAUUAGAGAGAGGGUAAGGAUAUGAUUUUUUAU			634 nM	438 nM
AUGCAGGGCGAGAAGGAGCGACAUGAGGAUCACCCAUGUAUCUUCAACUCGCUAGGAUAUCGGGUUGUAUUGAAAAUUAUUGAA	4.86 nM	5.5 nM		
AGAUCCUGAGUCAGGAUAUAGAGGCGAAAGCCUGGCUAGAAGGGACAUGAGGAUCACCCAUGUGGGUUCGUGCC	20.2 nM	66.5 nM		
GGCGCAGCGGAGAAGGACGUGGCUCGCCACCACGUAGGAUAUCCCUGUGUACCGAAUUGUUACAUGAGGAUCACCCAUGUGGAC			6.16 nM	6.28 nM
GGGAAGGUUAGAGGAUAUAUUGUGUGUGAGAGAAUAGAAGGCUAAACAUGAGACACACACAUGAGGAUCACCCAUGUUAUGUUU			147 nM	91 nM
GCGGAACAUGAGGAUCACCCAUGUAAAGGGUGUAAAGGAUAUUAUUGGGAGAAGGUAGGGUAAGAAGGUUGCUUGG			887 nM	1280 nM
CCGCUCGAGCAGAAGGCAAUGAGGGUUAUACAUUGAGGAUAUGCUACGUACGUGGUACAUGAGGAUCACCCAUGUAGCCUAUCU			788 nM	93.4 nM
AAGGAGUAAGGAUAUGCUGCUCGUCACUUGCGUGAUGAGUAGCAGAAGGUACAUGAGGAUCACCCAUGUAAAGA	27.4 nM	20.1 nM		
